Results as given in ChEMBL document CHEMBL1140279, “Synthesis and antimalarial evaluation of new N1-(7-chloro-4-quinolyl)-1,4-bis(3-aminopropyl)piperazine derivatives” (Bioorg Med Chem Lett, 2005).

Key:
[1] = system: Plasmodium falciparum; assay: Antimalarial activity as growth inhibition of chloroquine-resistant Plasmodium falciparum FcB1; type: functional, organism-based
How it was run: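 Parasite growth inhibition assay on the chloroquine-resistant P. falciparum FcB1 strain. IC50 values are derived from triplicate experiments and reported with standard error.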

[2] = system: MRC5; assay: Cytotoxic concentration of compound of compound […] MRC-5 cells (human diploid embryonic lung cell line); type: functional
How it was run: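 Cytotoxicity measured on MRC-5 human diploid embryonic lung cells with a colorimetric MTT assay, giving the CC50.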

[3] = system: MRC5; assay: Ratio of CC50/IC50 was determined; type: functional, Homo sapiens
How it was run: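 Selectivity index taken as the ratio of CC50 on MRC-5 human diploid embryonic lung cells (colorimetric MTT assay) to IC50 for growth inhibition of the chloroquine-resistant Plasmodium falciparum strain FcB1. The IC50s come from triplicate experiments and are reported with standard error.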

SMILES | IC50 [1] [µM] | CC50 [2] [µM] | Ratio [3]
NC(=O)CCC(=O)N(CCCN1CCN(CCCNc2ccnc3cc(Cl)ccc23)CC1)CC1CC1 | < 1 | > 32 | –
CC(C)(C)OC(=O)NCCC(=O)N(CCCN1CCN(CCCNc2ccnc3cc(Cl)ccc23)CC1)CC1CC1 | 0.0342 | 4 | 116
O=C(C1CC1)N(CCCN1CCN(CCCNc2ccnc3cc(Cl)ccc23)CC1)CC1CC1 | 0.0065 | 13.5 | 2076
O=C(CCCO)N(CCCN1CCN(CCCNc2ccnc3cc(Cl)ccc23)CC1)CC1CC1 | 0.172 | 21 | 122
N#CCCCCN(CCCN1CCN(CCCNc2ccnc3cc(Cl)ccc23)CC1)CC1CC1 | 0.0099 | 4 | 404
CC(C)(C)OC(=O)NCCCN(CCCN1CCN(CCCNc2ccnc3cc(Cl)ccc23)CC1)CC1CC1 | 0.0126 | 4 | 317
NCCCN(CCCN1CCN(CCCNc2ccnc3cc(Cl)ccc23)CC1)CC1CC1 | 0.152 | > 32 | >210
O=C(O)CCC(=O)N(CCCN1CCN(CCCNc2ccnc3cc(Cl)ccc23)CC1)CC1CC1 | – | > 32 | >23
NCCC(=O)N(CCCN1CCN(CCCNc2ccnc3cc(Cl)ccc23)CC1)CC1CC1 | – | > 32 | >80
